Test results as given in ChEMBL document CHEMBL4028911, “Discovery of a Small-Molecule Bromodomain-Containing Protein 4 (BRD4) Inhibitor That Induces AMP-Activated Protein Kinase-Modulated Autophagy-Associated Cell Death in Breast Cancer” (J Med Chem, 2017).
The source made the active and inactive calls. No cut-off for these calls is given here.

Assays:
MCF7 [1] = test: Induction of autophagy in GFP-LC3 fused human MCF7 cells assessed as increase in LC3 puncta at 1.5 uM by fluorescence microscopy; type: functional, cell-based
How it was run: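 MCF-7 or MDA-MB-231 cells transfected with eGFP-LC3 plasmid, then treated with 1.5 or 3 µM respectively for 24 h. LC3 puncta viewed by fluorescence microscopy.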

MDA-MB-231 = test: Antitumor activity against human MDA-MB-231 cells xenografted in nude BALB/c mouse assessed as tumor growth inhibition at 25 to 100 mg/kg, ig administered once a day for 27 days measured every 3 days relative to control; type: functional
How it was run: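 Female BALB/c nude mice, 6-8 weeks, 20-22 g, injected subcutaneously with 5×10^6 MCF-7 or MDA-MB-231 cells. At 100 mm³ tumor volume (V = L×W²/2), split into four groups: 25, 50 or 100 mg/kg intragastric once daily for 24 or 27 days, or vehicle. Tumor volume and body weight measured every 3 days; tumors excised and weighed at end. MCF-7 n=7, MDA-MB-231 n=6 per group.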

Homo sapiens = species: Homo sapiens; test: Increase in p53 interaction with AMPK in human MCF7 cells at 1.5 uM by co-immunoprecipitation assay; type: cell-based
How it was run: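 Cells left untreated or treated, then lysed in RIPA (40 mM Tris-HCl pH 7.5, 150 mM NaCl, 0.5% NP-40, protease inhibitors, 5% glycerol, 10 mM NaF). Lysates incubated overnight at 4°C with BRD4 or p53 antibodies plus protein A/G beads, washed 3 times, resolved on 10% SDS-PAGE. Blots probed for p53 and AMPKα; inputs checked for BRD4, p53 and AMPKα.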

[2] = target: T1, Bromodomain-containing protein 4 (Homo sapiens, UniProt O60885); test: Inhibition of BRD4 in human MCF7 cells assessed as reduction in ULK1 protein expression at 1.5 uM up to 36 hrs by Western blot analysis; type: cell-based
How it was run: (§1)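 MCF-7 (1.5 μM) or MDA-MB-231 (3 μM) cells treated for indicated times. Adherent and floating cells lysed in RIPA with 1 mM PMSF. Equal protein run on 10-15% SDS-PAGE, blotted to PVDF, blocked in milk or BSA, HRP/ECL detection. β-actin loading control.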

[3] = target: AMP-activated protein kinase, AMPK (Homo sapiens) (UniProt P54646+O43741+P54619+Q9UGJ0+Q9Y478+Q13131+Q9UGI9); test: Inhibition of AMPK (unknown origin) at 1 to 10^6 nM using MBP as substrate after 60 mins in presence of ATP by ADO-Glo assay
[4] = target: T1, Bromodomain-containing protein 4; test: Inhibition of BRD4 in human MCF7 cells assessed as downregulation of AKT phosphorylation at ser473 at 1.5 uM measured up to 36 hrs by Western blot analysis; type: cell-based; how it was run: as §1
[5] = target: T1, Bromodomain-containing protein 4; test: Inhibition of BRD4 in human MCF7 cells assessed as downregulation of mTOR phosphorylation at ser244 at 1.5 uM measured up to 36 hrs by Western blot analysis; type: cell-based; how it was run: as §1
[6] = target: T2, Serine/threonine-protein kinase ULK1 (Homo sapiens) (UniProt O75385); test: Inhibition of recombinant human ULK1 (1 to 649 residues) expressed in baculovirus infected Sf9 cells at 1 to 10^6 nM using MBP as substrate after 60 mins in presence of ATP by ADO-Glo assay
T2 sequence (whole entry): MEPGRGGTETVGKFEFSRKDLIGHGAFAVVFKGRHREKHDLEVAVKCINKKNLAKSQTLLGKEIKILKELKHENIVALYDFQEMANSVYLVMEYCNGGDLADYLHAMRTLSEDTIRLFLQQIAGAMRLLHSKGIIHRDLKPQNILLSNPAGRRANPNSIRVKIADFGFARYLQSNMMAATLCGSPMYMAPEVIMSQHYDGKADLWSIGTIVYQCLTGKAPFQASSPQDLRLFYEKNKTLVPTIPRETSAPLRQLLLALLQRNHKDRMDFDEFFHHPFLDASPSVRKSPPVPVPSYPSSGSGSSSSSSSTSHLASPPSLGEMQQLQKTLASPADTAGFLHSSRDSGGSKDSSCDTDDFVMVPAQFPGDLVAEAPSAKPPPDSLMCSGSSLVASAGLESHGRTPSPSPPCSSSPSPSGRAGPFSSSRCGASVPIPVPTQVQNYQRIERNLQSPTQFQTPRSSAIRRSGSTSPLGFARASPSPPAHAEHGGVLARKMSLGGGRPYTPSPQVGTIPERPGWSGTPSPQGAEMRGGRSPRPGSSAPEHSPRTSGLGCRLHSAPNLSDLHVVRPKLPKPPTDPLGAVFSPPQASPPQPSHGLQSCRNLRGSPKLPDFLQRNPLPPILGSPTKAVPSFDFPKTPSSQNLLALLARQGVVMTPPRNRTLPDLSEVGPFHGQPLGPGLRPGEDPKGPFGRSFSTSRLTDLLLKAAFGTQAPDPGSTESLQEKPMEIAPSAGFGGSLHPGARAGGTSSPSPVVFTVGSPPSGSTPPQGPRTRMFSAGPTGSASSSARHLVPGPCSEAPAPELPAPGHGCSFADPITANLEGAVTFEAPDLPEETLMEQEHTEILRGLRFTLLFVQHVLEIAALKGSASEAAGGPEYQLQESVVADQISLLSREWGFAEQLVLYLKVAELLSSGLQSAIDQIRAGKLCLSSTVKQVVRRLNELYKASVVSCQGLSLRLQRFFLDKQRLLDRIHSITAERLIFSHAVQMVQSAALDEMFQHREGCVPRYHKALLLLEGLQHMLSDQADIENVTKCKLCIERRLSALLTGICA

MCF7 [7] = test: Effect on mTOR expression in human MCF7 cells at 1.5 uM measured up to 36 hrs by Western blot analysis; type: ADME, cell-based; settings: mcf7, 36 h
How it was run: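 MCF-7 (1.5 µM) or MDA-MB-231 (3 µM) cells treated for indicated times. Adherent and floating cells lysed in RIPA with 1 mM PMSF, 4°C for 1 h. Equal protein run on 10-15% SDS-PAGE, transferred to PVDF, blocked with milk or BSA, probed with primary then HRP secondary antibodies, ECL detection; β-actin as loading control.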

Mus musculus = test: In vivo inhibition of BRD4 expression in BALB/c mouse xenografted with human MCF7 cells at 100 mg/kg, ig administered once a day for 24 days by Western blot analysis; type: functional, organism-based
How it was run: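 Tumor tissues excised from MCF-7 or MDA-MB-231 xenograft mice were lysed and analysed by western blot for BRD4, c-Myc, LC3 and cleaved caspase-3.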

Question: For `Cc1cc(-c2nc3sc4c(c3c(=O)[nH]2)CCN(C)C4)cc(C)c1O`, which Activity (MCF7 [1]) is on record?
Answer: Active

Question: What about the TGI (MDA-MB-231) of the same compound?
Answer: 76%

Question: And the Activity (Homo sapiens)?
Answer: Active

Question: What about the inhibition [2] of the same compound?
Answer: Active

Question: What about the inhibition [3] of the same compound?
Answer: inactive

Question: And the inhibition [4]?
Answer: Active

Question: What about the inhibition [5] of the same compound?
Answer: Active

Question: And the inhibition [6]?
Answer: inactive

Question: And the Activity (MCF7 [7])?
Answer: Non-Toxic

Question: And the Activity (Mus musculus)?
Answer: Active
